The text below walks through data of PMC2094211 (Biochimica et Biophysica Acta. Molecular Basis of Disease, 2007).

In assay [1] the target is T1, FPR R190/N192 (Homo sapiens, UniProt P21462).
T1 sequence (P21462 1-350): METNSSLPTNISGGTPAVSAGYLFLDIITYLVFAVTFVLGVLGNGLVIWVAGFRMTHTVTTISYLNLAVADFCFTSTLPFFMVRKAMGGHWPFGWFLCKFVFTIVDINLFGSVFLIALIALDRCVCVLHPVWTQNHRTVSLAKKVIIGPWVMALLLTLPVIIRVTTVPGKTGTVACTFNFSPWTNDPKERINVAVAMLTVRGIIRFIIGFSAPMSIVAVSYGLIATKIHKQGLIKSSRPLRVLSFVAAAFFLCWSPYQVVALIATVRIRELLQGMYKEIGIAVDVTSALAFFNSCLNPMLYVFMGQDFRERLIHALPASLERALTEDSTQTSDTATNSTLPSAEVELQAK
Briefly: Downregulation of surface FPR in CHO S cells. The class given is cell-based. In outline: (§1)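 CHO S cells expressing the FPR variant were exposed to test compound (0.4% DMSO) in CHO-S-SFMII for 1 h at 37 °C. They were washed twice with cold phosphate buffer, then labeled 1 h at 4 °C with 50 nM formyl-Nle-Leu-Phe-Nle-Tyr-Lys-FITC in pH 7.4 buffer with Mg++, Ca++ and 5% FBS. Mean fluorescence was measured by FACScan, minus non-expressing cells.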

Assay [2] deals with T2, FPR W190/N192 (Homo sapiens, UniProt P21462, R190W).
T2 sequence (P21462 1-350 R190W): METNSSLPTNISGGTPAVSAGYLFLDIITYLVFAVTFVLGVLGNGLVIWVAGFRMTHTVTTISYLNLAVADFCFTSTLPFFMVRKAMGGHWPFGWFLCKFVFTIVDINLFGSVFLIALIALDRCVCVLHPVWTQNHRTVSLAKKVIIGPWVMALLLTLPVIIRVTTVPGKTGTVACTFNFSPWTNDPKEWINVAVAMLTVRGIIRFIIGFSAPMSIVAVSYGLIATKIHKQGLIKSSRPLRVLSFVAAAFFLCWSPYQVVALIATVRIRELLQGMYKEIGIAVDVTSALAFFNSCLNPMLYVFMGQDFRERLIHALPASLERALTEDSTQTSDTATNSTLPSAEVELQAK
The assay can be described thus: Downregulation of surface FPR in CHO S cells. The class given is cell-based. In outline:
as §1

Assay [3] concerns the target T3, FPR R190/K192 (Homo sapiens, UniProt P21462, N192K).
T3 sequence (P21462 1-350 N192K): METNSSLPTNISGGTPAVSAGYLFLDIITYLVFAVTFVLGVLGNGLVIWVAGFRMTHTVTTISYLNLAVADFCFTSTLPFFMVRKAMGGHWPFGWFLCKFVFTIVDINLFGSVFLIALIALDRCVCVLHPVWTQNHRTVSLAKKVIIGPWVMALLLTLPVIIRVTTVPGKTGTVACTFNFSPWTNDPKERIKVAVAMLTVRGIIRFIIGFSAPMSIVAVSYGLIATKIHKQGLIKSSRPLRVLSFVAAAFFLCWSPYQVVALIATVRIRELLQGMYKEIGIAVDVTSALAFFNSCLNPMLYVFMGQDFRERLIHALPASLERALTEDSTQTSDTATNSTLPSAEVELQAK
Briefly: Downregulation of surface FPR in CHO S cells. The class given is cell-based. In outline:
as §1

Assay [4] deals with T2, FPR W190/N192. The assay can be described thus: FACScan analysis of ligand binding.
Assay [5] deals with T3, FPR R190/K192. Briefly: FACScan analysis of ligand binding.
Assay [6] deals with T1, FPR R190/N192. Briefly: FACScan analysis of ligand binding.
The target of assay [7] is T4, FPR R190/N192 (Homo sapiens, UniProt P21462).
T4 chain: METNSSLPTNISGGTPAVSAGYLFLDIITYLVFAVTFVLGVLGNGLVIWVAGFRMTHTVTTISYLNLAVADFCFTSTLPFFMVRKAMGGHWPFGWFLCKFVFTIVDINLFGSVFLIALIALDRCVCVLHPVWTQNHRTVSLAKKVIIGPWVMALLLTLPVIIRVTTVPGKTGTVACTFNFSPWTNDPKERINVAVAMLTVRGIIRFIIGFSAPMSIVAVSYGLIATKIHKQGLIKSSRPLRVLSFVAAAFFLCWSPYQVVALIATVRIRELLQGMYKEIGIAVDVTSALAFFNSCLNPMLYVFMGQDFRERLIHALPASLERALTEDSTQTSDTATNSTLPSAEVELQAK
The assay can be described thus: FACS competition with formyl-Nle-Leu-Phe-Nle-Tyr-Lys-FITC.

Assay [8] addresses T5, FPR W190/N192 (Homo sapiens, UniProt P21462).
T5 chain: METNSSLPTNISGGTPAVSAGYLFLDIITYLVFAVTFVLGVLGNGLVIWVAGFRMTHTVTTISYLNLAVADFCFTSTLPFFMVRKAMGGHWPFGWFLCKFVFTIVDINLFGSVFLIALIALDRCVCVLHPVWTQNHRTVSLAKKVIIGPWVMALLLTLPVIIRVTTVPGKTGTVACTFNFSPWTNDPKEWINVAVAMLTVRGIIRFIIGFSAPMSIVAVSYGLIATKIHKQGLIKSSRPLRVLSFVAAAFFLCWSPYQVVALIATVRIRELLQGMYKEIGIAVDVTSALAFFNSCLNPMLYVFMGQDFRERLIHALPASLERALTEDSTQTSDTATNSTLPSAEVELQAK
The description is as above.

The term Ki denotes the equilibrium dissociation constant of an inhibitor or competing ligand from its target.

Square brackets hold non-standard residues; d marks the D form. Ends that are not written are not given here. * marks the point of attachment. Nle = CCCC[C@H](N)C(=O)O; For = O=C*

formyl-NleNleWED: the “Downregulation of surface receptor, R190/N192” value on FPR R190/N192 [1] (concentrations up to 50 μM) is reported as “very little downregulation”. For the same molecule, the “Downregulation of surface receptor, W190/N192” value at FPR W190/N192 [2] (concentrations up to 50 μM) is reported as “very little downregulation”. The “Downregulation of surface receptor, R190/K192” value on FPR R190/K192 [3] (concentrations up to 50 μM) is on record as “very little downregulation”.

For Ac-WEDAVGWI-NH2, the “Binding relative to WEDWVGWI, W190/N192” value on FPR W190/N192 [4] (fold weaker) is given as “more than 10 fold”. Moreover, the “Binding relative to WEDWVGWI, R190/K192” value on FPR R190/K192 [5] (fold weaker) was “more than 10 fold”. The “Binding relative to WEDWVGWI, R190/N192” value at FPR R190/N192 [6] (fold weaker) is on record as “more than 10 fold”.

Regarding Ac-WEDWVGWI-NH2, the “Inhibition of the downregulation with 300 nM formyl-Nle-Leu-Phe, R190/N192” value on FPR R190/N192 [1] (25 μM peptide, data not shown) was roughly 50%. The Ki on FPR W190/N192 [4] worked out at 2600 ± 400 nM; at FPR R190/K192 [5] (Ki for binding of peptides to R190/K192 FPR, ± SEM, vs 0.38 nM formyl-Nle-Leu-Phe-Nle-Tyr-Lys-FITC, 4 °C, 60 min), 1300 ± 300 nM; at FPR R190/N192 [6] (Ki for binding of peptides to R190/N192 FPR, ± SEM, vs 0.38 nM formyl-Nle-Leu-Phe-Nle-Tyr-Lys-FITC, 4 °C, 60 min), 1300 ± 200 nM. In addition, the “Inhibition of the downregulation with 300 nM formyl-Nle-Leu-Phe, W190/N192” value at FPR W190/N192 [2] (25 μM peptide, data not shown) was roughly 50%. Besides, on FPR R190/K192 [3] (25 μM peptide, data not shown), the “Inhibition of the downregulation with 300 nM formyl-Nle-Leu-Phe, R190/K192” value was roughly 50%.

As to Ac-WEDWVGWI-NH2 [WEDWVGWI (FIV GP-36 peptide)], the inhibition constant (Ki) with FPR R190/N192 [7] came to 1300 nM.

Turning to For-[Nle][Nle]WEDWVGWI [formyl-NleNleWEDWVGWI, listing 1 of 2 here], in the assay with FPR R190/N192 [7], the Ki was found to be 480 nM.

The molecule For-[Nle][Nle]WEDWVGWI [formyl-NleNleWEDWVGWI, listing 2 of 2 here] returned a Ki in the assay with FPR W190/N192 [8] of 1000 nM. That is a single-digit micromolar value.
